This is an account of results in ChEMBL document CHEMBL1765045, “Fine-tuning the selectivity of aldosterone synthase inhibitors: structure-activity and structure-selectivity insights from studies of heteroaryl substituted 1,2,5,6-tetrahydropyrrolo[3,2,1-ij]quinolin-4-one derivatives” (J Med Chem, 2011).

The inhibition is the share of the control response that was lost under treatment. Lower therefore signals a response near the control.

Data set [1] has as its target T1, CYP2C9 (Homo sapiens, UniProt P11712). Briefly: Inhibition of human CYP2C9 expressed in baculovirus-infected insect microsomes at 10 uM. The data set is classed as ADME, Microsome. The procedure, abridged:
(§1)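 Recombinant human CYP1A2, 2B6, 2C9, 2C19, 2D6 or 3A4 in baculovirus-infected insect microsomes (Supersomes), run per manufacturer's protocol. Inhibitor at 1 and 10 μM; percent inhibition is the mean of two experiments.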

Data set [2] has as its target T2, CYP3A4 (Homo sapiens, UniProt P08684). Briefly: Inhibition of human CYP3A4 expressed in baculovirus-infected insect microsomes at 10 uM. Type of data set: ADME, Microsome. The procedure, abridged:
as §1

The target in data set [3] is T1, CYP2C9. The data set is described as follows: Inhibition of human CYP2C9 expressed in baculovirus-infected insect microsomes at 1 uM. The data set is classed as ADME, Microsome. The procedure, abridged:
as §1

The target in data set [4] is T2, CYP3A4. Briefly: Inhibition of human CYP3A4 expressed in baculovirus-infected insect microsomes at 1 uM. Type of data set: ADME, Microsome. The method, boiled down:
as §1

Data set [5] concerns the target T3, CYP2B6 (Homo sapiens, UniProt P20813).
T3 sequence (P20813 whole entry): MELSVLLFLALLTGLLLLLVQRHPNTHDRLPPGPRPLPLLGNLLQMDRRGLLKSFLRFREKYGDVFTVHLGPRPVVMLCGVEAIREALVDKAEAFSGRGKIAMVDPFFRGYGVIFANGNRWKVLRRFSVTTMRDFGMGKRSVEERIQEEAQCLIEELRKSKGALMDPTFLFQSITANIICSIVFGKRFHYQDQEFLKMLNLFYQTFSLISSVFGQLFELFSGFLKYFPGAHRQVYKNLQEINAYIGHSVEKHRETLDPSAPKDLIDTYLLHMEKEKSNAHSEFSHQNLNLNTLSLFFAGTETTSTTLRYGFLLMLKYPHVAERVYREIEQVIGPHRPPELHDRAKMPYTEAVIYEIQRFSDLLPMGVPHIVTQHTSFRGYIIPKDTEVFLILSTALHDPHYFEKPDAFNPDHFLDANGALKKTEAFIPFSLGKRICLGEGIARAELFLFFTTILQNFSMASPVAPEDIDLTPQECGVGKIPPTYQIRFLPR
The data set is described as follows: Inhibition of human CYP2B6 expressed in baculovirus-infected insect microsomes at 10 uM. The data set is classed as ADME, Microsome. The method, boiled down:
as §1

Data set [6] concerns the target T3, CYP2B6. The data set is described as follows: Inhibition of human CYP2B6 expressed in baculovirus-infected insect microsomes at 1 uM. Type of data set: ADME, Microsome. The method, boiled down:
as §1

For data set [7], the target named is T4, CYP1A2 (Homo sapiens, UniProt P05177).
T4 sequence (P05177 whole entry): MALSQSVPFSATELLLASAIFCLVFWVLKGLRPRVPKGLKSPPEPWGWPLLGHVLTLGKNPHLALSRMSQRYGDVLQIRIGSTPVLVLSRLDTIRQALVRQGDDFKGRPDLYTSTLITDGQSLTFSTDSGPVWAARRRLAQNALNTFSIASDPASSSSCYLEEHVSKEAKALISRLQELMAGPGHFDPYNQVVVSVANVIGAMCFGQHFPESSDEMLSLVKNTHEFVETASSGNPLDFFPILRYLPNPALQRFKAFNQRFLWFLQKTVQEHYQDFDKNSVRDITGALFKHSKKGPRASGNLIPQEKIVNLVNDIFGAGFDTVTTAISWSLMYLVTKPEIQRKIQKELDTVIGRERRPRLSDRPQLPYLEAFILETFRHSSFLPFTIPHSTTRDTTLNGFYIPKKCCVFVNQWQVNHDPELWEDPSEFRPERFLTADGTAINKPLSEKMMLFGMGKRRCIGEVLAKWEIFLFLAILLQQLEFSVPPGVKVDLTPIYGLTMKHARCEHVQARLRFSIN
The data set is described as follows: Inhibition of human CYP1A2 expressed in baculovirus-infected insect microsomes at 10 uM. Type of data set: ADME, Microsome. The method, boiled down: as §1

Data set [8] deals with CYP2C19 (Homo sapiens, UniProt P33261). The data set is described as follows: Inhibition of human CYP2C19 expressed in baculovirus-infected insect microsomes at 1 uM. Type of data set: ADME, Microsome. The procedure, abridged:
as §1

For data set [9], the species on record is Homo sapiens. The data set is described as follows: Selectivity ratio of IC50 for human CYP11B1 to IC50 for human CYP11B2. The method, boiled down:
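Ratio of IC50 values from V79 MZh cell assays for human CYP11B1 and CYP11B2, IC50 CYP11B1/IC50 CYP11B2. Both assays used [4-14C]-11-deoxycorticosterone, 100 nM, inhibitor at ≥3 concentrations and HPTLC/phosphoimager readout of conversion.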

Data set [10] has as its target T5, aromatase (CYP19) (Homo sapiens, UniProt P11511).
T5 sequence (P11511 whole entry): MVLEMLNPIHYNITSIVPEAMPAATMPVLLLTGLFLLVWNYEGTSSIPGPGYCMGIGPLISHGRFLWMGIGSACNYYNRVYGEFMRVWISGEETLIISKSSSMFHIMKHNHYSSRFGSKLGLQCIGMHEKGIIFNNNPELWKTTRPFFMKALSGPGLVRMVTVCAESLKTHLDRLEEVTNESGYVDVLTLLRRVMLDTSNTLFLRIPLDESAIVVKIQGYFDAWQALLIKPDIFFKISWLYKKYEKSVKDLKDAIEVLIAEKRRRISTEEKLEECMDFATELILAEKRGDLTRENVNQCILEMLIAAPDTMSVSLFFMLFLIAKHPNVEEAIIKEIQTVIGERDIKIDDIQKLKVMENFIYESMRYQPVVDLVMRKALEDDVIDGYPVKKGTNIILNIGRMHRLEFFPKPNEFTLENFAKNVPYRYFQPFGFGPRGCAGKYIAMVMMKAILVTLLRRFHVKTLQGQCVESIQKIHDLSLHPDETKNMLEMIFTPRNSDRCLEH
Briefly: Inhibition of aromatase at 0.5 uM. The procedure, abridged: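 Human placental microsomes as CYP19 source, [1β-3H]androstenedione substrate at 500 nM, inhibitor at 500 nM. Modified Thompson–Siiteri method, with fadrozole as reference.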

Data set [11] has as its target T4, CYP1A2. The data set is described as follows: Inhibition of CYP1A2 at 1 uM. Type of data set: ADME. The method, boiled down:
as §1

T2 sequence (P08684 whole entry): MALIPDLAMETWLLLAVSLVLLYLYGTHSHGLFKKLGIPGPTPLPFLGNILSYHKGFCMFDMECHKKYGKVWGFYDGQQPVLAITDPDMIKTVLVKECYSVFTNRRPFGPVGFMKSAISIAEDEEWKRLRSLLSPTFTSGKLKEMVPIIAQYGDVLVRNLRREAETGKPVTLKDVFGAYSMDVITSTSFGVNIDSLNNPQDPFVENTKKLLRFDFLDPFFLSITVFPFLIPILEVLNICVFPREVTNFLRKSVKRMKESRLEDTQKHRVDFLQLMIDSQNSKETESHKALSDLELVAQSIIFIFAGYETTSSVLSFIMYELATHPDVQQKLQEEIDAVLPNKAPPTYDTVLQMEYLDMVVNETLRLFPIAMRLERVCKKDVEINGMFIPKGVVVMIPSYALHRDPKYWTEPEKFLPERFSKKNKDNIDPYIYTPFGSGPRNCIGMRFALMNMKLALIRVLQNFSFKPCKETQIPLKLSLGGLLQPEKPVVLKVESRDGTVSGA
CYP2C19, sequence (P33261 whole entry): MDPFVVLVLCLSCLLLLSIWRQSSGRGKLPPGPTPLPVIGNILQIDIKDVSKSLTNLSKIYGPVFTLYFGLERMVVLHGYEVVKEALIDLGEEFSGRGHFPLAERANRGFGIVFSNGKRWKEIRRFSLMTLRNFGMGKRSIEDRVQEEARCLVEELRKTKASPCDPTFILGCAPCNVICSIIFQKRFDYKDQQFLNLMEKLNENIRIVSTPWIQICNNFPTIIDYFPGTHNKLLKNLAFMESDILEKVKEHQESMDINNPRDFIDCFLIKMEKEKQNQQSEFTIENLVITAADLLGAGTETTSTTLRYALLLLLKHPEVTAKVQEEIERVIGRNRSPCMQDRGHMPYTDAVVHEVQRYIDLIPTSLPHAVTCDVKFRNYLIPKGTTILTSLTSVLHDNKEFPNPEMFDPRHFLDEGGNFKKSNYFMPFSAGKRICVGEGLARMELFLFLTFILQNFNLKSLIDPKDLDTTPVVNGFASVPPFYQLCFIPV
T1 sequence (P11712 whole entry): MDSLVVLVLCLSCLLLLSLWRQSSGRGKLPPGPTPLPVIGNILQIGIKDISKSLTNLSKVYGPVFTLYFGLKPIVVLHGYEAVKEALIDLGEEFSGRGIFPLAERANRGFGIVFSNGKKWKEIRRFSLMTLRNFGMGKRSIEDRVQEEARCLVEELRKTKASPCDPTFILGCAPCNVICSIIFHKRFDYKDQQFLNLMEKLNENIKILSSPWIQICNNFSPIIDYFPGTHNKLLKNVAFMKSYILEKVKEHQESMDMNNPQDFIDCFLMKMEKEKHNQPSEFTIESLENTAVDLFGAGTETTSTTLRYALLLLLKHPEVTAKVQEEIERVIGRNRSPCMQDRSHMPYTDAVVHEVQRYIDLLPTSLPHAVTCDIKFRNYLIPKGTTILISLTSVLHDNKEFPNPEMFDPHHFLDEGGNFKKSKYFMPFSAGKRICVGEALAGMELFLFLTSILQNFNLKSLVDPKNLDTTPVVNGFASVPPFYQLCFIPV

In the case of `O=C1CCc2cc(-c3cncc(-c4cccc(F)c4)c3)cc3c2N1CC3`, the inhibition at 10 µM in data set [1] is 79%; in data set [2] it was 43%; in [5], 13%; in [7], 38%. In addition, the inhibition at 1 µM is 39% in data set [3], 37% in [4] and less than 5% in [6].
`COc1cncc(-c2cc3c4c(c2)CCN4C(=O)CC3)c1`: the inhibition at 10 µM in [1] is 42%; in data set [2], 19%; in [5], 8%; in data set [7], 72%. In addition, the inhibition at 1 µM in data set [8] was 7%; in [3], 23%; in data set [4] it was 14%; in [6], less than 5%.
With `O=C1CCc2cc(-c3cccnc3)cc3c2N1CC3`, the inhibition at 10 µM in data set [1] was 41%; in data set [2], less than 5%; in [5] it was less than 5%; in data set [7] it was 43%. In addition, the inhibition at 1 µM in [8] is less than 5%; in data set [3], 6%; in data set [4], less than 5%; in data set [6], less than 5%. In data set [9], the Ratio IC50 was 650.
`O=C1CCc2cc(-c3cccnc3)cc3c2N1CCC3`: the inhibition at 10 µM in data set [1] was 40%; in data set [2], 21%; in data set [5], 36%; in data set [7] it was 83%. For the same compound, the inhibition at 1 µM worked out at 8% in data set [8]; 19% in data set [3]; 6% in [4]; 41% in data set [11]; 27% in [6]. The same compound registered an inhibition at 0.5 µM in [10] of 69%.
